Measured values pooled from the literature.
Protocols differ between the studies behind these lines.
EDNRA: Endothelin-1 receptor (EDNRA, Homo sapiens, UniProt P25101)
PDE5A: cGMP-specific 3',5'-cyclic phosphodiesterase (PDE5A, Homo sapiens, UniProt O76074)
PROC: Vitamin K-dependent protein C (PROC, Homo sapiens, UniProt P04070)

For `CC(C)[C@H](NC(=O)OCc1ccccc1)C(=O)N[C@@H](CCCN=C(N)N)C(=O)N1CCC[C@H]1C(=O)N[C@@H](CCCN=C(N)N)C(=O)CF`, the inhibition was 9% (Mucosa-associated lymphoid tissue lymphoma translocation protein 1 (MALT1, Homo sapiens, UniProt Q9UDY8); enzyme activity, inhibitor; 1 nM).
For `CC(C)N1CCC[C@H]1CNC(=O)c1cn(C2CCCC2)c(=O)c2c1c1ccccc1n2C`, the inhibition was 11% (EDNRA; ligand displacement, radioligand; 10 µM).
`N=C(N)c1ccc2cc(OC(=O)c3ccc(N=C(N)N)cc3)ccc2c1` gave an inhibition of 4% (Caspase-6 (CASP6, Homo sapiens, UniProt P55212); enzyme activity, inhibitor; 10 µM).
`CN(CCN1CCC(OC(=O)Nc2ccccc2-c2ccccc2)CC1)C(=O)c1ccc(CN2CCC(C(N)=O)CC2)cc1` gave an inhibition of 0% (PDE5A; enzyme activity, inhibitor; 1 µM).
With `CC(C)=CCCC1(C)C=Cc2c(O)c3c(c(CC=C(C)C)c2O1)OC12C(=CC4CC1C(C)(C)OC2(C/C=C(/C)C(=O)O)C4O)C3=O` (centres unmarked) the inhibition was -4% (Histone-lysine N-methyltransferase EHMT1 (EHMT1, Homo sapiens, UniProt Q9H9B1); cell-free assay; 10 µM).
For `c1ccc(C(NCCNC(c2ccccc2)c2ccccc2)c2ccccc2)cc1`, the inhibition was 0% (PDE5A; enzyme activity, inhibitor; 10 µM).
For `CCN(CC)CCCC[C@H](NC(=O)[C@H](CC(C)C)NC(=O)[C@H](C)NC(=O)[C@H](Cc1ccccc1)NC(=O)c1ccc(C(C)(C)C)cc1)C(=O)N[C@@H](CO)C(=O)OC`, the inhibition was -2% (Adenosine receptor A2a (ADORA2A, Homo sapiens, UniProt P29274); ligand displacement, radioligand; 10 µM).
`O=C(Nc1cccnn1)N1CCN([C@@H]2CCOc3cc(C(F)(F)F)ccc32)CC1` gave an inhibition of 5% (PDE5A; enzyme activity, inhibitor; 20 µM).
`Clc1ccc2c(C3CCN(CCc4c[nH]c5ccccc45)CC3)c[nH]c2c1` gave an inhibition of -12% (EDNRA; ligand displacement, radioligand; 10 µM).
`Cn1cc(-c2cc(F)cc(N3CCn4c(cc5c4CCCC5)C3=O)c2CO)cc(Nc2ccc(N3CCN(C4COC4)CC3)cn2)c1=O` gave an inhibition of 4% (Sphingosine kinase 1 (SPHK1, Homo sapiens, UniProt Q9NYA1); enzyme activity, inhibitor; 0.1 µM).
The inhibition of `CCOC(=O)c1ccc(OC(=O)CCCCCNC(=N)N)cc1` is reported as 99% (PROC; enzyme activity, inhibitor; 10 µM).
`C[C@H]1N=C(c2ccccc2F)c2cc(Br)ccc2-n2cnc(C(=O)O)c21` gave an inhibition of 52.3% (Kappa-type opioid receptor (OPRK1, Homo sapiens, UniProt P41145); ligand displacement, radioligand; 10 µM).
For `[H]/N=C(/N)c1ccc(NCc2nc3cc(C(=O)N(CCC(=O)O)c4ccccn4)ccc3n2C)cc1`, the inhibition was 95% (PROC; enzyme activity, inhibitor; 20 µM).
`COc1cc(Nc2ncc(F)c(Nc3ccc4c(n3)NC(=O)C(C)(C)O4)n2)cc(OC)c1OC` has an inhibition of 0% (Serine/threonine-protein kinase VRK2 (VRK2, Homo sapiens, UniProt Q86Y07); binding; 10 µM).
`C#Cc1n[nH]c2c(-c3cn(C(C)c4ccccn4)c(=O)[nH]c3=O)cc(F)cc12` (centres unmarked) gave an inhibition of 6.7% (Aurora kinase B (AURKB, Homo sapiens, UniProt Q96GD4); enzyme activity, inhibitor; 1 µM).
The inhibition of `COCc1c(-c2cc3cc(C)cc(OC)c3s2)c2c(N)ncnn2c1CN1CCNC(=O)C1` is reported as 12% (EDNRA; ligand displacement, radioligand; 10 µM).
The inhibition of `O[C@H]1[C@H](n2cnc3c(NC(C4CCCCC4)C4CCCCC4)nc(Cl)nc32)[C@H]2C[C@@]2(CCl)[C@H]1O` is reported as 21% (5-hydroxytryptamine receptor 2A (HTR2A, Homo sapiens, UniProt P28223); ligand displacement, radioligand; 10 µM).
The inhibition of `Cn1cc(-c2cccc(N3CCc4c(sc5c4CC(C)(C)C5)C3=O)c2CO)cc(Nc2ccncn2)c1=O` is reported as -3% (Phosphatidylinositol 4-phosphate 3-kinase C2 domain-containing subunit beta (PIK3C2B, Homo sapiens, UniProt O00750); enzyme activity, inhibitor; 1 µM).
`CN(C)C(=O)COC(=O)Cc1ccc(OC(=O)c2ccc(NC(=N)N)cc2)cc1` has an inhibition of 77% (PROC; enzyme activity, inhibitor; 10 µM).
For `CC(C)Cn1cnc2c(N)nc3ccccc3c21`, the inhibition was 8% (EDNRA; ligand displacement, radioligand; 10 µM).
